# In the library only some 1.7% were active in any assay of this set; here they are far more common.
# CAL PDZ FP-1 – inhibitors of human CAL PDZ peptide binding; Q9HD26; purified CAL PDZ, TMR-peptide fluorescence polarization, 1 h; inhibition, % at 20 µM; 330,000 tested, 0.02% active; AID 504414;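 active means highest replicate inhibition of at least 40%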;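 further: plate controls were DMSO neutral control wells for no effect and unlabeled competitor peptide control wells for full effect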
#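 Material: tagged CAL PDZ protein CerCALP, purified; buffer or medium: sodium phosphate/NaCl buffer pH 7.4 with TCEP, IgG, Thesit; also added: fluorescent TMR peptide probe; schedule: 1 h incubation at room temperature before polarization reading; technique: fluorescence polarization from S- and P-plane intensities, G-factor corrected; control set: unlabelled peptide and DMSO controls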
# miR-122 sensor – inhibitors of miR-122 in Huh7 cells; Huh7 miR-122 Renilla luciferase sensor, 48 h; neutral wells = 0, positive control = 100; activation (reporter increase), % at 12.5 µM; 340,000 tested, 0.3% active; AID 602342;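 active means mean replicate activation score at least 90 and every replicate individually at or above 90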;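 further: higher luciferase means less miR-122 activity so hits act as miR-122 inhibitors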
# CAL PDZ FP-2 – blocks peptide binding to the human CAL PDZ domain; Q9HD26; purified CAL PDZ, TMR-peptide fluorescence polarization, 1 h; inhibition, % at 24.9 µM; 300,000 tested, 0.92% active; AID 602252;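 active means mean inhibition of at least 30% with at least half of replicates also reaching 30%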;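 further: 0% = DMSO neutral control and 100% = excess unlabeled competitor peptide PRC23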
# PGC1a acetyl inh – modulators of PGC1a acetylation; U2OS PGC1a acetylation, AlphaScreen anti-acetyl-lysine; with virally co-expressed GCN5 acetyltransferase; 350,000 tested, 0.17% active; inhibition, % at 15.6 µM;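 active means every replicate shows inhibition of at least 40%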;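 further: 0% = neutral control wells and 100% = positive control wells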
# F508del corr – CFTR F508del correction in bronchial cells. CFBE cells, YFP halide quenching; stimulated with forskolin plus potentiator P3; % fluorescence drop versus neutral controls. activity (quench increase), % at 7.58 µM. 350,000 tested, 0.36% active. AID 720511;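 active means mean added fluorescence quench of at least 8% versus neutral control, with both replicates also reaching 8%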;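 further: cells transiently co-express mutant CFTR-F508del with the halide-sensitive YFP; corrector assay measuring rescue of mutant channel to the surface after 24 h compound exposure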
# ARNT-TACC3 inh – disruptors of human ARNT/TACC3 interaction; AlphaScreen His-ARNT PAS-B/GST-TACC3 binding, luminescence; TACC3 fragment carries E629A point mutation; Q9Y6A5; AID 623870; 390,000 tested, 0.66% active; inhibition, % at 9.99 µM;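 active means mean inhibition of replicates at least 50% and at least half of replicates each reaching 50%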;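 further: 0% = complete ARNT plus TACC3 wells and 100% = ARNT alone without TACC3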
# * = called active by the depositor; / = not tested or not shown; [ ] = remark or other dose.
SMILES,CAL PDZ FP-1,miR-122 sensor,CAL PDZ FP-2,PGC1a acetyl inh,F508del corr,ARNT-TACC3 inh
Oc1c(CN2CCCCC2)ccc2cccnc12,0.0,/,-3.4,24.9,-4.1,88.6*
C[C@@H]1CCCCO[C@@H](CN(C)C(=O)C2CCCCC2)[C@@H](C)CN([C@@H](C)CO)C(=O)c2cc(NC(=O)Nc3cccc4ccccc34)ccc2O1,/,-15.8[16.7 µM],/,10.8,-0.5,17.4
COc1ccc(C)cc1S(=O)(=O)NC1CCCCC1C (stereo not given),/,132.5*,-2.8,-1.4,/,-4.7
O=C(COC(=O)c1cc([N+](=O)[O-])ccc1N1CCOCC1)c1ccccc1Cl,-1.6,6.0,-3.2,-1.3,4.4,15.4
O=S(=O)(Nc1ccc(C(O)(C(F)(F)F)C(F)(F)F)cc1)c1cccc2ccccc12,/,101.6*,/,-15.3,-1.7,/
O=C(N/N=C/c1ccc2c(c1)OCO2)c1cc(-c2ccncc2)nc2ccccc12,-5.0,/,-2.1,/,/,4.9
CC1=Nn2c(nnc2-c2ccccc2F)SC1,1.7,30.4,3.8,9.1,/,2.7
COc1ccc(/C=N/NC(=S)NCC2CCCO2)cc1 (stereo not given),-0.8,/,-6.6,/,0.0,-2.2
Cc1ccc2cc3c(N)c(C(=O)N4CCOCC4)sc3nc2c1,0.4,7.1,52.9*,1.4,/,8.6
CC(C)CC#Cc1ccc2c(c1)O[C@H](CN(C)Cc1cncnc1)[C@@H](C)CN([C@H](C)CO)S2(=O)=O,/,20.9[16.7 µM],/,-1.6,-4.1,7.9
COC(=O)C[C@H]1CC[C@@H]2[C@H](COC[C@H](O)CN2S(=O)(=O)c2ccc(F)cc2)O1,/,5.2[16.7 µM],/,-1.5,-4.9,9.6
CN1CCN(C(c2cccnc2)c2ccc3cccnc3c2O)CC1 (stereo not given),/,-7.4,0.8,6.1,/,67.8*
CCc1ccccc1NS(=O)(=O)c1ccc(OC)c2ncccc12,-1.2,83.9,-15.6,9.1,-0.2,/
COc1ccc(C(=O)N/N=C/c2sc3ccccc3c2O)cc1,0.3,/,-1.6,/,/,78.4*
COc1cc([N+](=O)[O-])ccc1NC(=O)NCC1CCN(Cc2ccc(Cl)cc2)CC1,/,-13.6,45.5*,-1.5,0.0,9.8
CCOC1=C2[C@@H](CN(S(=O)(=O)c3ccc(C)cc3)[C@H]2c2ccc(Cl)cc2)[C@H]2C(=O)N(c3ccccc3)C(=O)[C@H]2C1,/,-0.8,/,6.6,11.1*,/
O=C(Nc1sc2c(c1C(=O)O)CCC2)c1ccco1,0.0,122.6*,-0.6,8.8,/,-1.3
C#CCOc1c(/C=C\c2nc(O)c([N+](=O)[O-])c(=O)[nH]2)cc(Br)cc1OC,-0.6,-4.0,-7.7,-2.8,0.8,9.0
CN1/C(=C/C(=O)c2nc(S(C)(=O)=O)ncc2Cl)C(C)(C)c2ccccc21,-3.4,/,-2.0,83.4*,/,10.3
CN(C)c1ccc(C=C2SC(=S)NC2=O)cc1,0.4,-7.5,-0.1,51.2*,-1.5,-6.7
COc1cccc(NC(=S)N2CCN(S(=O)(=O)c3ccc(F)cc3)CC2)c1,-2.8,/,-0.1,/,2.6,-2.6
COC1OC2COC(c3ccccc3)OC2C2OC12 (stereo not given),-0.8,-9.5,143.9*,9.1,4.3,-4.6
CCOC(=O)c1ccc2[nH]c3c(c2c1)CCCC3C(=O)OCC (stereo not given),0.5,-4.5,-9.0,1.1,/,-2.5
C#CCN(C(=O)c1ccc(OC2CCN(Cc3ccccn3)CC2)cc1)C1CCCCC1,1.0,-6.8,55.4*,0.0,-1.3,17.5
CO[C@H]1CN(C)C(=O)c2cc(NC(=O)Nc3ccccc3F)ccc2OC[C@@H](C)N(CC2CC2)C[C@H]1C,/,/,/,2.6,0.5,-5.5
SMILES,CAL PDZ FP-1,miR-122 sensor,CAL PDZ FP-2,PGC1a acetyl inh,F508del corr,ARNT-TACC3 inh
COc1ccc2nc3cc(Cl)ccc3c(Nc3cc(CN4CCCC4)c(O)c(CN4CCCC4)c3)c2n1,/,-13.6,/,71.7*,5.0,/
C=CCn1c(SC2CCOC2=O)nc2sc(C)c(C)c2c1=O (stereo not given),/,4.2,48.6*,-2.0,/,6.5
CC(=O)NC12CC3CC(C1)CC(C(=O)Nc1ccc(C)c(S(=O)(=O)N4CCCCCC4)c1)(C3)C2,-1.4,/,-3.1,/,-1.9,/
O=C(CSc1nnc(-c2c[nH]c3ccccc23)o1)NCC1CCCO1 (stereo not given),-1.4,-3.1,44.0*,-5.6,-2.8,-5.2
CCOC(=O)c1c(N)sc(C(=O)N2CCCC2)c1C,0.7,-0.5,3.3,-0.6,/,/
CCC(=O)N1CC[C@@H]2[C@H]1c1cc(-c3ccccc3F)ccc1N(C)[C@@H]2CO,/,1.7[16.7 µM],/,1.7,-3.9,2.6
COc1ccc(O)c(/C=N/NC(=O)c2ccc(N3CCCC3=O)cc2)c1,-1.2,-9.3,1.9,-3.2,8.0*,31.9
CCCNC(=O)Nc1ccc2c(c1)C(=O)N(C)C[C@H](OC)[C@@H](C)CN[C@@H](C)CO2,/,/,/,4.2,2.6,0.8
C[C@@H]1CCCCO[C@@H](CN(C)C(=O)Cc2ccccc2)[C@@H](C)CN([C@@H](C)CO)C(=O)c2cc(NC(=O)CCCN(C)C)ccc2O1,/,-7.6[16.7 µM],/,11.0,0.2,1.0
CCCn1c(NC(=O)c2cccc(C)c2C)nc2ccccc21,-1.7,118.2*,-1.8,-3.1,/,2.2
COc1ccc(OC)c(S(=O)(=O)NC2CC2)c1,0.8,7.2,3.2,-2.1,0.1,-0.5
CCOC(=O)c1c(-c2ccc(C)s2)csc1NC(=O)c1cccs1,-1.0,-2.4,-3.2,1.9,/,-2.7

# Assay outcomes: PubChem BioAssay, Broad Institute
